# An excerpt weighted towards active compounds, which were near 1.5% of everything screened.
# APJ antagonist: APJ receptor antagonism; P35414; CHO-K1 APJ beta-arrestin complementation, luminescence; inhibition, % at 20 µM; 0.32% of 330,000 active;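 active means inhibition above about 40% at 20 µM, limit read from the data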;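 further: cells challenged with 10 nM apelin-13 agonist together with compound; plate controls were apelin-13 plus DMSO wells for no effect and DMSO wells lacking apelin-13 for full effect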
# Target sequence (P35414 whole entry, looked up): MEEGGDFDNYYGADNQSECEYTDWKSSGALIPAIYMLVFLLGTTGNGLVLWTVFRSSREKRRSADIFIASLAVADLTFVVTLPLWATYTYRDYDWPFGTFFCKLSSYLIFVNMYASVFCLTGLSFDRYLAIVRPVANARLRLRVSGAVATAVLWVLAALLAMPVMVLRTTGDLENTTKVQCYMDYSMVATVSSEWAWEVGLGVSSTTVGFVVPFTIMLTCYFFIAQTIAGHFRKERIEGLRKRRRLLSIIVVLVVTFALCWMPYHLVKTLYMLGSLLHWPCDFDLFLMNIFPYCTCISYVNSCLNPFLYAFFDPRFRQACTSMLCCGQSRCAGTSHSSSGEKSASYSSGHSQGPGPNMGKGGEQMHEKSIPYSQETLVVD
# EBI2 antag: EBI2 (human) antagonism; P32249; AID 651636; 0.81% of 360,000 active; inhibition, % at 5 µM; EBI2 beta-arrestin recruitment, luminescence, 7a,25-OHC stimulated; in the data active means inhibition above about 38%;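 further: enzyme fragment complementation signal reports receptor beta-arrestin coupling in cells; 0% = agonist plus DMSO wells and 100% = wells without agonist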
# CCR6 antag: blocks CCL20-driven beta-arrestin recruitment at human CCR6; P51684; CHO-K1 CCR6 PathHunter beta-arrestin, luminescence, CCL20-stimulated; inhibition, % at 20 µM; 0.49% of 340,000 active; AID 493098;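 active means compounds whose inhibition of the agonist-driven luminescence signal at 20 µM reaches about 50%, limit read from the data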;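 further: cells stimulated with CCL20 at 14 nM final; plate controls were DMSO with CCL20 for no effect and DMSO without agonist for full effect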
# APJ agonist: activates the human apelin receptor APJ. P35414. CHO-K1 APJ PathHunter beta-arrestin, luminescence; 0% DMSO wells, 100% apelin. activation, % at 20 µM. 0.11% of 330,000 active. AID 2520;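 active means activation more than six SD over the plate average, tested at 20 µM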;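 further: 0% = DMSO alone and 100% = apelin-13 at 10 nM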
#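 assay system = CHO-K1 APJ beta-arrestin complementation cell line | input = cell density 1000 per well | dosing = compound 20 µM once, DMSO 1% | timing = compound 90 min 25 °C, reagent 1 h | measured by = luminescence from split beta-galactosidase complementation, Galacton Star/Emerald II substrate | read-out basis = APJ agonist activity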
# CXCR6 inh: blocks human CXCR6 beta-arrestin recruitment; inhibition, % at 20 µM; AID 602244; O00574; 0.36% of 360,000 active; CHO-K1 PathHunter CXCR6 beta-arrestin, luminescence; in the data active means inhibition above about 34%, passing the limit was not always enough;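 further: antagonist mode with CXCL16 agonist at 10 nM final; 0% = 10 nM CXCL16 with DMSO and 100% = unstimulated wells without agonist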
# Active calls of the source: *; nt = not tested or not shown.
SMILES,APJ antagonist,EBI2 antag,CCR6 antag,APJ agonist,CXCR6 inh
CC(=O)Oc1ccccc1Cn1c(C)c(C(=O)NCc2ccc(Cl)c(Cl)c2)sc1=O,nt,17.7,nt,nt,7.9
CCc1ccc(S(=O)(=O)/N=C2/C=C(Sc3ncn[nH]3)C(=O)c3ccccc32)cc1,nt,3.4,nt,nt,54.5*
CCn1cc(C(=O)NCCCO)c(=O)c2cc(F)c(N3CCN(C)CC3)cc21,13.0,3.7,8.8,-1.3,6.2
C=C(CN(C)C)C(=O)c1ccc(C)cc1C,nt,10.5,107.8*,nt,87.6*
Cc1ccc(-n2c(Cl)c(Cl)nc(Cl)c2=O)cc1,nt,52.2*,82.1*,nt,60.7*
Cn1cnc(S(=O)(=O)N2CCCC(c3cc(C(=O)Nc4ccc(F)c(Cl)c4)no3)C2)c1 (configuration not stated),nt,-3.4,nt,nt,-2.8
Cc1ccc(CNC(=O)Cn2nnc(C(=O)Nc3cccc(C)c3C)c2N)cc1,13.8,-5.0,15.4,-3.3,-5.6
COc1ccc(S(=O)(=O)N2CCc3ccccc32)cc1C(=O)NC1(C)CCS(=O)(=O)C1 (configuration not stated),16.6,-9.0,13.3,-2.4,6.7
O=C1/C(=C\c2ccccc2)CN(C(=O)CCN2CCCCC2)C/C1=C/c1ccccc1,nt,52.3*,81.9*,nt,66.4*
O=C(c1ccc(Br)s1)N1CCCC1,10.3,-5.8,-11.4,-4.1,5.4
C=CC(=O)N1C/C(=C/c2ccccc2)C(=O)/C(=C\c2ccccc2)C1,nt,38.6,64.1*,nt,37.5*
O=C(C#Cc1ccccc1)c1ccc([N+](=O)[O-])cc1,11.6,24.8,54.9*,2.2,70.7*
C=C(CN(C)C)C(=O)c1ccc2c(c1)OCO2,nt,34.3,108.8*,nt,91.1*
CNC(=S)N1N=C(c2ccc(C)cc2)CC1c1ccc(OC)cc1 (configuration not stated),3.5,87.0*,9.4,-3.1,13.9
CNc1ccc(N=Nc2cccc3ncccc23)cc1,nt,34.4,60.9*,nt,41.4*
Cc1ccc(C2C3CSCC=C3C(C#N)=C(N)C2(C#N)C#N)cc1 (configuration not stated),1.8,3.2,52.4*,-5.9,10.9
CCOC(=O)c1ccc(N/N=C/c2cc(Br)cc([N+](=O)[O-])c2O)cc1,18.8,20.5,60.0*,-5.9,52.5*
Cc1ccc(C(=O)COC(=O)c2cc(Cl)ccc2O)cc1[N+](=O)[O-],33.3,15.3,15.2,-16.9,16.8
Cc1cccc(NC2=C/C(=N/S(=O)(=O)c3cccs3)c3ccccc3C2=O)c1,nt,16.6,52.8*,nt,26.7
N/C(=N\OC(=O)c1ccc2ccccc2c1)c1ccncc1,-49.4,6.6,-1.9,9.0,-11.8
CC[n+]1c(/C=C/c2ccc(OC)c(OC)c2)ccc2ccccc21,4.3,1.4,5.7,-3.0,4.6
Cc1nc(SCc2nc3ccc(Br)cc3[nH]2)c2oc3ccccc3c2n1,-6.1,1.5,3.2,-0.5,12.1
Cc1ccc(OCC(=O)NNC(=S)NC(=O)c2cccs2)c(C)c1,9.9,-8.5,55.4*,-6.6,37.2
O=C1C(Nc2ccc(O)cc2)=C/C(=N/S(=O)(=O)c2cccs2)c2ccccc21,nt,20.5,59.4*,nt,33.6
COc1ccc(N=C2S/C(=C\c3ccc(N4CCOCC4)o3)C(=O)N2CCc2c[nH]c3ccccc23)cc1,9.8,80.9*,nt,0.8,12.5
SMILES,APJ antagonist,EBI2 antag,CCR6 antag,APJ agonist,CXCR6 inh
Cc1ccc(S(=O)(=O)N(C)c2ccc3c(c2)C(=O)c2ccccc2-3)cc1,nt,4.2,nt,nt,-3.3
O=C(CSc1nc(Nc2ccccc2)nc(N2CCOCC2)n1)Nc1ccccc1Cl,-14.1,17.9,8.6,-0.4,-3.0
CCOC(=O)c1ccc2ncc(C(=O)OCC)c(NCCN3CCOCC3)c2c1,7.9,36.3,8.2,-2.2,-14.7
Cc1cc(C)c2c(=O)n(CC(=O)NCCCN3CCN(c4ccccc4F)CC3)sc2n1,-12.4,nt,99.8*,4.5,nt
CC1(C)CC(N=C2C([N+](=O)[O-])=CC=C3C2=NC2(CCCCC2)N3O)CC(C)(C)N1,-21.1,3.6,13.3,-1.9,6.6
CC(C)(C)C(=O)/C(=C\c1ccc([N+](=O)[O-])cc1)n1cncn1,69.8*,nt,nt,-6.7,nt
O=C(NC(c1ccc(Cl)cc1)c1cc(Cl)c2cccnc2c1O)c1cccnc1 (configuration not stated),nt,64.5*,35.4,nt,11.9
CC(NNC(=S)N1CCN(c2ccccn2)CC1)c1nccc2ccccc12 (configuration not stated),nt,1.2,64.2*,nt,25.9
CCC(C)[C@@H](NC(=O)OC(C)(C)C)c1nnc(S(=O)(=O)Cc2cccc(C)c2)o1 (some centres not stated),nt,-4.7,38.1,nt,53.0*
O=C(O)c1ccc(NC2=C/C(=N/S(=O)(=O)c3cccs3)c3ccccc3C2=O)cc1,nt,-27.8,nt,nt,14.1
COc1cc2cc(C(=O)N3CCC(Cc4ccccc4)CC3)[nH]c2cc1OC,13.4,13.4,8.1,-5.3,8.6
CCC(=O)NC(=S)NNC(=O)c1ccc(OC)cc1,12.9,-3.2,23.6,-1.4,16.8
CN1CCN(S(=O)(=O)c2cccc(C(=O)N(C)CC(=O)Nc3ccc(Cl)c(Cl)c3)c2)CC1,nt,1.3,0.7,nt,4.3
N#Cc1cc2c(nc1SCC(=O)Nc1sc3c(c1C#N)CCC3)CCC2,15.8,15.4,26.4,-4.2,1.5
CN(/N=C/c1cc(Br)cc(Br)c1O)c1cccc(C(F)(F)F)n1,27.7,-6.0,nt,-2.9,58.5*
Brc1ccc(Nc2nc(-c3cccnc3)cs2)cc1,1.7,28.1,0.8,-2.8,5.0
COCCOC(=O)c1c(N)n(CCCN2CCOCC2)c2nc3ccccc3nc12,-5.8,-5.7,5.1,-5.2,7.9
COc1cc(Nc2ccn3nc(-c4ccccc4Cl)cc3n2)cc(OC)c1OC,nt,18.2,nt,nt,-8.2
S=C(N/N=C/c1ccc(Br)cc1)N1CCCCC1,10.9,36.7,17.2,-7.3,-6.5
O=C(NN=C1c2ccccc2-c2ccccc21)c1cccc(Br)c1,39.9,12.8,46.9,-3.8,46.5*
O=C(NC(=S)Nc1ccccc1)c1cc(-c2ccccc2)nc2ccccc12,34.6,5.3,55.2*,-5.6,28.7
COc1ccc(-c2c(C)nc(N)nc2-c2ccc(OCc3ccc(C)cc3)cc2O)cc1OC,-6.6,37.3,8.1,0.7,20.3
CC(C)(C)c1ccccc1NC(=O)Nc1nc(C(N)Cc2ccc(F)cc2)cs1 (configuration not stated),nt,1.0,nt,nt,-5.3
CCc1ccc(S(=O)(=O)/N=C2\C=C(Nc3ccc(O)cc3)C(=O)c3ccccc32)cc1,25.1,8.7,57.0*,-7.4,41.4*
COc1ccccc1N1CCN(C(=O)/C=C/c2cccc([N+](=O)[O-])c2)CC1,-3.5,19.0,7.2,-0.9,-1.9
COc1ccccc1CNC(=O)COC(=O)/C=C/c1ccc2ccccc2n1,4.6,12.2,14.6,5.3,11.6
CCOc1cc(CNc2ccccc2)cc(Br)c1OCC(=O)NC(C)(C)C,1.4,33.1,22.5,-3.2,7.4
Cc1cc2nc(-c3ccc(Cl)cc3)c(Cc3ccsc3)n2c(C)c1Br,nt,-4.5,nt,nt,11.6
